Data set [1] is described as follows: MTT cytotoxicity assay, WISH cell line. It counts as cell-based. The following applies: human, WISH cells (human amnion). The gist of the method:
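WISH cells (ATCC via VACSERA) grown in RPMI-1640 with 10% fetal bovine serum at 37 °C, 5% CO2. Seeded at 1.0 × 10^4 cells/well for 48 h, then treated 24 h with a range of concentrations. MTT (5 mg/mL stock) added for 4 h, formazan dissolved in DMSO, A570 read. Viability given as % of untreated cells. IC50 in μg/mL is the concentration giving 50% inhibition versus untreated cells. Doxorubicin reference.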
Background: Formazan colour is commonly taken as a measure of viable cells.

Data set [2] in a line: Antioxidant activity screening by ABTS method. The following applies: ABTS radical scavenging, 6 min incubation, absorbance at 734 nm. In a few lines:
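ABTS radical made from 7 mM ABTS plus 140 mM […], left in the dark at room temperature for 16 h, then diluted 1:44 (v/v) in water. Equal volumes of radical solution and sample mixed in microplate and held 6 min at room temperature. Absorbance read at 734 nm against 100% methanol. Percent inhibition calculated by formula; L-ascorbic acid as reference.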

Each structure is given as a SMILES string.

As usually defined, the IC50 is the concentration needed to halve the response being measured. A low value points to higher potency. `COc1cccc2c1C(=O)c1c(O)c3c(c(O)c1C2=O)C[C@@](O)(C(=O)CO)C[C@@H]3O[C@H]1C[C@H](N)[C@H](O)[C@H](C)O1` [DOX, doxorubicin] showed a 50% inhibitory concentration (IC50) at 24 h in data set [1] of 3.18 ± 0.2 µM. For the molecule `O=C1O[C@H]([C@@H](O)CO)C(O)=C1O` [L-Ascorbic acid], the “ABTS Inhibition %” value in data set [2] is given as 88.8%.

Source of the values: paper PMC10447992 (Heliyon, 2023).
